Here are results for 23 compounds from ChEMBL document CHEMBL4325842, “Design, synthesis, and biological evaluation of novel aminopyrimidinylisoindolines as AXL kinase inhibitors” (Bioorg Med Chem Lett, 2018).

Where only a bound is given, the exact number is not on record here.

One experiment concerns HeLa. Put plainly: Antiproliferative activity against human HeLa cells after 2 days by spectrophotometric analysis. Format: functional. To be noted: 48 h. Put shortly:
(§1)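 Cells from ATCC were kept in RPMI 1640 with 5% FBS. They were exposed to graded concentrations in DMSO/RPMI for 48 h at 37 C under 5% CO2, then fixed with 50% trichloroacetic acid. Cellular protein was read at 540 nm at time zero and at 48 h, with and without compound. TGI (100% growth inhibition) was taken from the concentration-response curve.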

For the next experiment, the system named is U-87 MG. Description: Antiproliferative activity against human U87MG cells after 2 days by spectrophotometric analysis. To be noted: 48 h. Format: functional, U-87MG ATCC.
For the next experiment, the system named is A549. Description: Antiproliferative activity against human A549 cells after 2 days by spectrophotometric analysis. Format: functional. To be noted: A549, 48 h.
For a further experiment, the system named is OVCAR-3. Description: Antiproliferative activity against human OVCAR3 cells after 2 days by spectrophotometric analysis. The class given is functional. To be noted: OVCAR-3, 48 h. Put shortly:
as §1

The target of experiment [1] is T1, Tyrosine-protein kinase receptor UFO (Homo sapiens, UniProt P30530).
T1 sequence (P30530 whole entry): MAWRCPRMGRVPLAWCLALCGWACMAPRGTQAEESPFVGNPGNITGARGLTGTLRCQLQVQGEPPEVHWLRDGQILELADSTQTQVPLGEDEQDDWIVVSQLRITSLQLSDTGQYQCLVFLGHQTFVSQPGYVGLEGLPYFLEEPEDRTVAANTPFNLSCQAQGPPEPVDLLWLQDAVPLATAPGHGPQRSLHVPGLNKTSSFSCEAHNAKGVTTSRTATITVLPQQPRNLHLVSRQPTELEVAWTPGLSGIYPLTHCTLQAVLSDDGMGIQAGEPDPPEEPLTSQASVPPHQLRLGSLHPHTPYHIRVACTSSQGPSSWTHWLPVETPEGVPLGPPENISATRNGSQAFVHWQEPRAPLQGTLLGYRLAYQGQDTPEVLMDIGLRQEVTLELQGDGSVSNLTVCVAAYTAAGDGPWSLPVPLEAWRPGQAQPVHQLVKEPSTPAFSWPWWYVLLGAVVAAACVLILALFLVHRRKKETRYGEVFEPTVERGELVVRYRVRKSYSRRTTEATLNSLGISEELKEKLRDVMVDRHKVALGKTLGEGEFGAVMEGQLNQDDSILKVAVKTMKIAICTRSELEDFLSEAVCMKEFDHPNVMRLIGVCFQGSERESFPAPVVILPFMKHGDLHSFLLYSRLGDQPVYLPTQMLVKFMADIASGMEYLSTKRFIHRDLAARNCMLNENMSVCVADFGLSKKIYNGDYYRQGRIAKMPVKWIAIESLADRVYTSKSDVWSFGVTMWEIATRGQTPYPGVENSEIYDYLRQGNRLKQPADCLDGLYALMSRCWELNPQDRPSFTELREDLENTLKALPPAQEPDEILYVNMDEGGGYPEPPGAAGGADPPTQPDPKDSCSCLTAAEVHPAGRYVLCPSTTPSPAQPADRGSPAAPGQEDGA
Put plainly: Inhibition of N-terminal His-tagged recombinant human AXL (473 to end amino acids) expressed by baculovirus in Sf9 cells using axltide substrate and ATP by ADP-Glo luminescence assay.

For a further experiment, the system named is HepG2. Description: Antiproliferative activity against human HepG2 cells after 2 days by spectrophotometric analysis. The class given is functional. To be noted: HepG2, 48 h.

As usually defined, the GI50 is the concentration at which growth is held to half of that of the control. A low value points to more potent growth inhibition. A word on the IC50: it is the concentration that inhibits the measured activity by half. Take `CN(c1cccc2c1CN(c1nc(Nc3ccc(Nc4ccccc4)cc3)ncc1C(F)(F)F)C2)S(C)(=O)=O`: the GI50 in the experiment on HeLa was 7.3 µM; in the experiment with U-87 MG, 29.8 µM; in the experiment with A549, 6.2 µM; in the experiment on OVCAR-3, more than 50 µM; in the experiment on HepG2, 8.6 µM. For the same compound, the IC50 in experiment [1] is more than 20 µM.

`Cc1cc(Cl)ccc1Nc1ncc(C(F)(F)F)c(N2Cc3cccc(N(C)S(C)(=O)=O)c3C2)n1`: the GI50 was 17.4 µM in the experiment with HeLa; 28.3 µM with U-87 MG; 25.5 µM in the experiment with A549; more than 30 µM in the experiment on OVCAR-3; 19.6 µM in the experiment on HepG2. For the same compound, the IC50 in experiment [1] was more than 20 µM.

With `CN(c1cccc2c1CN(c1nc(Nc3cccc(C(F)(F)F)c3)ncc1C(F)(F)F)C2)S(C)(=O)=O`, the GI50 in the experiment on HeLa was 5.3 µM; in the experiment with U-87 MG, more than 30 µM; in the experiment on A549, more than 30 µM; with OVCAR-3, more than 30 µM; in the experiment on HepG2 it was more than 30 µM.

Turning to `Cc1cc(C)cc(Nc2ncc(C(F)(F)F)c(N3Cc4cccc(N(C)S(C)(=O)=O)c4C3)n2)c1`, the GI50 in the experiment with HeLa, with U-87 MG, in the experiment with A549, with OVCAR-3 and with HepG2 was more than 30 µM in each case. For the same compound, the IC50 in experiment [1] was more than 20 µM.

On to `CN(c1cccc2c1CN(c1nc(Nc3ccc(Cl)c(C(F)(F)F)c3)ncc1C(F)(F)F)C2)S(C)(=O)=O`, for which the GI50 is 11.1 µM in the experiment on HeLa; more than 30 µM in the experiment on U-87 MG; 15.2 µM in the experiment with A549; more than 50 µM in the experiment with OVCAR-3; 16 µM with HepG2. Besides, the IC50 in experiment [1] was more than 20 µM.

Turning to `Cc1ccc(Nc2ncc(C(F)(F)F)c(N3Cc4cccc(N(C)S(C)(=O)=O)c4C3)n2)c(Cl)c1`, the GI50 in the experiment on HeLa is 10.9 µM; with U-87 MG it was more than 30 µM; with A549 it was more than 30 µM; with OVCAR-3, more than 30 µM; in the experiment with HepG2, more than 30 µM. Besides, the IC50 in experiment [1] was more than 20 µM.

`CN(c1cccc2c1CN(c1nc(Nc3cccc(Oc4ccccc4)c3)ncc1C(F)(F)F)C2)S(C)(=O)=O`: the GI50 with HeLa is 4.3 µM; with U-87 MG, 19.5 µM; in the experiment with A549 it was 19 µM; in the experiment on OVCAR-3 it was 24.9 µM; in the experiment with HepG2, 23 µM.

For `COc1ccc(Nc2ncc(C(F)(F)F)c(N3Cc4cccc(N(C)S(C)(=O)=O)c4C3)n2)cc1C(F)(F)F`, the GI50 with HeLa was 14 µM; in the experiment with U-87 MG, 29.4 µM; in the experiment on A549, more than 30 µM; with OVCAR-3 it was more than 30 µM; in the experiment on HepG2, more than 30 µM. Also, the IC50 in experiment [1] was more than 20 µM.

Take `CN(c1ncccc1CNc1nc(Nc2ccc3c(c2)CC(=O)N3)ncc1C(F)(F)F)S(C)(=O)=O`: the GI50 with HeLa is 1.7 µM; in the experiment with U-87 MG, 3.7 µM; in the experiment on A549 it was 2.1 µM; with OVCAR-3, 1.8 µM; in the experiment with HepG2, 1.2 µM.

For the compound `CN(c1cccc2c1CN(c1nc(Nc3ccc4c(c3)OCO4)ncc1C(F)(F)F)C2)S(C)(=O)=O`, the GI50 in the experiment with HeLa is 6.3 µM; in the experiment on U-87 MG, more than 30 µM; with A549, 12.1 µM; in the experiment on OVCAR-3, more than 30 µM; in the experiment with HepG2 it was 9.8 µM.

As for `CN(c1cccc2c1CN(c1nc(Nc3ccccc3N3CCOCC3)ncc1C(F)(F)F)C2)S(C)(=O)=O`, the GI50 with HeLa is 23.9 µM; in the experiment on U-87 MG, more than 30 µM; with A549, more than 30 µM; in the experiment on OVCAR-3, more than 50 µM; with HepG2, more than 30 µM. In addition, in experiment [1], the IC50 is more than 20 µM.

In the case of `Cc1ccc(Nc2ncc(C(F)(F)F)c(N3Cc4cccc(N(C)S(C)(=O)=O)c4C3)n2)c(C)c1`, the GI50 in the experiment on HeLa is 10.6 µM; with U-87 MG, more than 30 µM; in the experiment with A549, 20.7 µM; in the experiment with OVCAR-3 it was more than 30 µM; in the experiment with HepG2 it was 19.1 µM.

Consider `CN(c1cccc2c1CN(c1nc(Nc3cc(C(F)(F)F)cc(C(F)(F)F)c3)ncc1C(F)(F)F)C2)S(C)(=O)=O`, for which the GI50 was 9.2 µM in the experiment with HeLa; 16.8 µM in the experiment on U-87 MG; more than 30 µM in the experiment on A549; more than 30 µM with OVCAR-3; 10.3 µM in the experiment on HepG2. The IC50 in experiment [1] is more than 20 µM.

As to `COc1cc(Nc2ncc(C(F)(F)F)c(N3Cc4cccc(N(C)S(C)(=O)=O)c4C3)n2)c(OC)cc1Cl`, the GI50 in the experiment on HeLa is 16.5 µM; in the experiment with U-87 MG it was 6.2 µM; in the experiment with A549, 7.3 µM; in the experiment on OVCAR-3, more than 30 µM; in the experiment on HepG2, 25.6 µM. In addition, the IC50 in experiment [1] is more than 20 µM.

Regarding `CN(c1cccc2c1CN(c1nc(Nc3ccc(N4CCOCC4)cc3)ncc1C(F)(F)F)C2)S(C)(=O)=O`, the GI50 turned out to be 0.79 µM with HeLa; 6.8 µM in the experiment on U-87 MG; 2.5 µM with A549; 2.4 µM in the experiment with OVCAR-3; 1.9 µM in the experiment on HepG2.

For the compound `Cc1ccc(Nc2ncc(C(F)(F)F)c(N3Cc4cccc(N(C)S(C)(=O)=O)c4C3)n2)cc1C`, the GI50 in the experiment on HeLa, with U-87 MG, in the experiment with A549, in the experiment with OVCAR-3 and with HepG2 was more than 30 µM each time. The IC50 in experiment [1] is more than 20 µM.

As for `CN(c1cccc2c1CN(c1nc(Nc3cc(Cl)cc(C(F)(F)F)c3)ncc1C(F)(F)F)C2)S(C)(=O)=O`, the GI50 was 4.3 µM in the experiment on HeLa; 5.5 µM in the experiment on U-87 MG; 6.7 µM with A549; 21.5 µM with OVCAR-3; 9.9 µM in the experiment on HepG2. Further, in experiment [1], the IC50 was more than 30 µM.

As for `COc1cc(Nc2ncc(C(F)(F)F)c(N3Cc4cccc(N(C)S(C)(=O)=O)c4C3)n2)cc(C(F)(F)F)c1`, the GI50 was 5.1 µM with HeLa; more than 30 µM with U-87 MG; more than 30 µM with A549; more than 30 µM in the experiment with OVCAR-3; 22.1 µM in the experiment with HepG2.

Consider `COc1ccc(C(F)(F)F)cc1Nc1ncc(C(F)(F)F)c(N2Cc3cccc(N(C)S(C)(=O)=O)c3C2)n1`, for which the GI50 in the experiment on HeLa was 17.2 µM; in the experiment with U-87 MG, more than 30 µM; with A549, more than 30 µM; in the experiment on OVCAR-3, more than 30 µM; in the experiment with HepG2, more than 30 µM. Also, in experiment [1], the 50% inhibitory concentration (IC50) was more than 20 µM.

`Cc1cc(F)ccc1Nc1ncc(C(F)(F)F)c(N2Cc3cccc(N(C)S(C)(=O)=O)c3C2)n1`: the GI50 is 6.5 µM in the experiment with HeLa; more than 30 µM in the experiment with U-87 MG; more than 30 µM in the experiment with A549; more than 30 µM with OVCAR-3; 16.8 µM in the experiment on HepG2.

`COc1cc(Nc2ncc(C(F)(F)F)c(N3Cc4cccc(N(C)S(C)(=O)=O)c4C3)n2)cc(OC)c1`: the concentration for 50% growth inhibition (GI50) in the experiment with HeLa is 7 µM; in the experiment with U-87 MG, more than 30 µM; with A549, 24.8 µM; in the experiment on OVCAR-3 it was 0.63 µM; in the experiment on HepG2, 1.8 µM.

In the case of `COc1cc(N2CCN(C(C)=O)CC2)ccc1Nc1ncc(C(F)(F)F)c(N2Cc3cccc(N(C)S(C)(=O)=O)c3C2)n1`, the GI50 in the experiment with HeLa worked out at 1.3 µM; with U-87 MG it was 4.7 µM; in the experiment with A549, 3.3 µM; in the experiment with OVCAR-3, 1.6 µM; in the experiment with HepG2, 3.8 µM.

As to `CN(c1cccc2c1CN(c1nc(Nc3ccc(C(F)(F)F)cc3)ncc1C(F)(F)F)C2)S(C)(=O)=O`, the GI50 in the experiment on HeLa, in the experiment on U-87 MG, in the experiment with A549, with OVCAR-3 and with HepG2 was more than 30 µM each time. The half-maximal inhibitory concentration (IC50) in experiment [1] is more than 20 µM.
